According to ChEMBL document CHEMBL1125823, “2-Phenylindole-linked [2-(aminoalkyl)pyridine]dichloroplatinum(II): complexes with a selective action on estrogen receptor positive mammary tumors” (1991):
Each block holds one molecule with its values, some of them ahead of it.

Columns and labels:
[1] = target: T1, Estrogen receptor (Mus musculus) (UniProt O08537+P19785); assay: Anti-uterotrophic effect in hormone-dependent transplant MXT bearing mice as relative uterine weight in treated and control mice at 20 mg (control=100+/-24); format: functional
T1 sequence (P19785 whole entry, looked up, chain 1 of 2): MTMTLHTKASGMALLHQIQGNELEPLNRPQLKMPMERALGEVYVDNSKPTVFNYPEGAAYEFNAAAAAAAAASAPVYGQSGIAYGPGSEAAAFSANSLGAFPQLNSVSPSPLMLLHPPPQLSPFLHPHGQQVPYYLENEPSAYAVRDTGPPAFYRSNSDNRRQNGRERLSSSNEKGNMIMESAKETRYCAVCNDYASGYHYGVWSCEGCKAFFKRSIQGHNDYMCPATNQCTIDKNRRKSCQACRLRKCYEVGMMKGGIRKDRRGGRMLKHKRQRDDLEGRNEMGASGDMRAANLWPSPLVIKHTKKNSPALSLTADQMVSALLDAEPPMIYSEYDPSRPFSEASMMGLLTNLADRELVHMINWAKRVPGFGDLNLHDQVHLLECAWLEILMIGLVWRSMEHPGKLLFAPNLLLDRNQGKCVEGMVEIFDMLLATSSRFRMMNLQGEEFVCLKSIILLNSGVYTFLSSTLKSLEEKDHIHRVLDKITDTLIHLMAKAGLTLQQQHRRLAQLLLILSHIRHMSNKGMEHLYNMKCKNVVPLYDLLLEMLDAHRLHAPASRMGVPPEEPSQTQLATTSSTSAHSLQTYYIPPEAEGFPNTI
T1 sequence (O08537 whole entry, looked up, chain 2 of 2): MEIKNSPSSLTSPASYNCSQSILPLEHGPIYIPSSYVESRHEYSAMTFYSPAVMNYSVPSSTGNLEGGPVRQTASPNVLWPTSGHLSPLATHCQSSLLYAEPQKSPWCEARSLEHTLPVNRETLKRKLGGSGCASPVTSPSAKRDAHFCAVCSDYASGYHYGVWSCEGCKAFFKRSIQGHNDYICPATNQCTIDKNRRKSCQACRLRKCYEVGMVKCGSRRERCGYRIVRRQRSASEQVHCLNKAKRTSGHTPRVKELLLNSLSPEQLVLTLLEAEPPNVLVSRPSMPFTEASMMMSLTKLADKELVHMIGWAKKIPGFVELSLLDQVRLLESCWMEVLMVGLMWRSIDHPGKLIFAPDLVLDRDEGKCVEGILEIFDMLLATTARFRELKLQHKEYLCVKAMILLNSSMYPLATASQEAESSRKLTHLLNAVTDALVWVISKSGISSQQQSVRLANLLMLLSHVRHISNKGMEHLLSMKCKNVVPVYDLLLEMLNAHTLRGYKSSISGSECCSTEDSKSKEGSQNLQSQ

MCF7 [2] = assay: Effect on Estrogen receptor positive MCF-7 human breast cancer cell proliferation at 5x10E-7M (control = 62.7+/-8.8); format: functional
Summary of the method: (§1)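 MCF-7 cells were kept in MEM with 5% charcoal-treated newborn calf serum and phenol red for 2 weeks, then about 2×10^4 cells were plated per well. Compounds in 0.1% DMF were added 2 days later and renewed on day 4; DMF alone served as control. Coulter cell counts were taken on day 5; mean of six dishes ± SD; % T/C.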

MCF7 [3] = assay: Effect on Estrogen receptor positive MCF-7 human breast cancer cell proliferation at 5x10E-6M (control = 62.7+/-8.8); format: functional; summary of the method: as §1
MCF7 [4] = assay: Effect on [3H]thymidine incorporation into estrogen receptor positive MCF-7 human breast cancer cells at 1x10E-6M (control = 48.6+/-3.6); format: functional
Summary of the method: (§2)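 MCF-7 cells were grown in MEM with charcoal-treated 5% newborn calf serum and phenol red, then treated with compounds in 0.1% DMF (renewed on day 4) alongside DMF controls. They were labeled 3 days later with 1 µCi [³H]thymidine per well for 2 h, and incorporated radioactivity per dish was measured; mean of six dishes ± SD; % T/C.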

[5] = target: T1, Estrogen receptor (Mus musculus); assay: Anti-uterotrophic effect in mice as relative uterine weight(mg) at 250 ug; format: functional
Summary of the method: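 Immature mice received the compound sc per animal on three consecutive days, alone or with 0.4 µg estrone per animal per day. Uteri were taken 24 h after the last injection, Bouin-fixed, dried at 100 °C for 24 h and weighed. Relative uterus weight = dry weight (mg)/body weight (g) × 100; mean of 6-10 animals ± SD; Mann-Whitney U test.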

MCF7 [6] = assay: Effect on Estrogen receptor positive MCF-7 human breast cancer cell proliferation at 5x10E-7M; format: functional; summary of the method: as §1
[7] = target: T1, Estrogen receptor (Mus musculus); assay: Uterotrophic effect in mice as relative uterine weight(mg) at 250 ug (control = 14.5+/-2.1); format: functional, tissue-based
Summary of the method: (§3)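 Immature mice dosed sc per animal on three consecutive days; vehicle controls. Killed and weighed 24 h after last injection; uteri fixed in Bouin solution 2 h, washed with alcoholic LiCl, dried at 100 °C for 24 h. Relative uterus weight = uterine dry weight (mg)/body weight (g) × 100; mean of 6-10 animals ± SD.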

MCF7 [8] = assay: Effect on Estrogen receptor positive MCF-7 human breast cancer cell proliferation at 1x10E-6M (control = 62.7+/-8.8); format: functional; summary of the method: as §1
MCF7 [9] = assay: Effect on [3H]thymidine incorporation into estrogen receptor positive MCF-7 human breast cancer cells at 1x10E-6M; format: functional; summary of the method: as §2
Mus musculus [10] = organism: Mus musculus; assay: Relative tumor weight in treated compared to control mice bearing hormone-dependent transplanted MXT mammary tumors at 20 mg; format: functional, organism-based
Mus musculus [11] = organism: Mus musculus; assay: Antitumor activity in hormone-dependent transplant MXT mammary tumor bearing mice at 20 mg (control=197+/-130); format: functional, organism-based
MCF7 [12] = assay: Effect on [3H]thymidine incorporation into estrogen receptor positive MCF-7 human breast cancer cells at 5x10E-6M (control = 48.6+/-3.6); format: functional
Summary of the method: (§4)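 MCF-7 cells in improved MEM with glutamine, gentamycin and 5% newborn calf serum, switched to charcoal-treated serum two weeks ahead; phenol red present; 37 °C, 5% CO2. About 2×10^4 cells plated per well; compound in 0.1% DMF added 2 days later, renewed on day 4; labelled 3 days later with 1 μCi [3H]thymidine per well for 2 h; cpm/dish, mean of six dishes ± SD.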

MCF7 [13] = assay: Effect on Estrogen receptor positive MCF-7 human breast cancer cell proliferation at 5x10E-6M; format: functional; summary of the method: as §1
MCF7 [14] = assay: Effect on Estrogen receptor positive MCF-7 human breast cancer cell proliferation at 1x10E-6M; format: functional; summary of the method: as §1
MCF7 [15] = assay: Effect on [3H]thymidine incorporation into estrogen receptor positive MCF-7 human breast cancer cells at 5x10E-7M (control=48.6+/-3.6); format: functional, cell-based; summary of the method: as §4
MCF7 [16] = assay: Effect on [3H]thymidine incorporation into estrogen receptor positive MCF-7 human breast cancer cells at 5x10E-6M; format: functional; summary of the method: as §4
[17] = target: T1, Estrogen receptor (Mus musculus); assay: Uterotrophic effect in mice as relative uterine weight(mg) at 25 ug (control = 14.5+/-2.1); format: functional, tissue-based; summary of the method: as §3
Mus musculus [18] = organism: Mus musculus; assay: Anti-tumor activity in hormone-dependent transplant MXT mammary tumor bearing mice at 1.5 mg (control=534+/-652); format: functional, organism-based
[19] = target: T1, Estrogen receptor (Mus musculus); assay: Anti-uterotrophic effect in hormone-dependent transplant MXT bearing mice as relative uterine weight in treated and control mice at 1.5 mg; format: functional
Mus musculus [20] = organism: Mus musculus; assay: Relative tumor weight in treated compared to control mice bearing hormone-dependent transplanted MXT mammary tumors at 1.5 mg; format: functional, organism-based
MCF7 [21] = assay: Effect on [3H]thymidine incorporation into estrogen receptor positive MCF-7 human breast cancer cells at 1x10E-6M (control = 43.4+/-1.8); format: functional; summary of the method: as §2
MCF7 [22] = assay: Effect on Estrogen receptor positive MCF-7 human breast cancer cell proliferation at 5x10E-6M (control = 62.3+/-8.8); format: functional; summary of the method: as §1
[23] = target: T1, Estrogen receptor (Mus musculus); assay: Percent inhibition of estrone stimulated uterotrophic effect in mice at 250 ug; format: functional
Summary of the method: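 Immature mice given test compound per animal sc on three consecutive days together with 0.4 μg estrone/animal/day. Killed 24 h after last injection; uteri fixed in Bouin, dried 100 °C 24 h and weighed. Inhibition = 100 − [(W_S,T − W_V)/(W_S − W_V) × 100] using relative uterus weights; 6-10 animals; Wilcoxon-Mann-Whitney U test.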

[24] = target: T1, Estrogen receptor (Mus musculus); assay: Uterotrophic effect in mice as relative uterine weight(mg) at 25 ug (control = 14.6+/-2.7); format: functional, tissue-based; summary of the method: as §3
MCF7 [25] = assay: Effect on [3H]thymidine incorporation into estrogen receptor positive MCF-7 human breast cancer cells at 5x10E-6M (control = 43.4+/-1.8); format: functional; summary of the method: as §4
[26] = target: T1, Estrogen receptor (Mus musculus); assay: Uterotrophic effect in mice as relative uterine weight(mg) at 250 ug (control = 14.6+/-2.7); format: functional, tissue-based; summary of the method: as §3
MCF7 [27] = assay: Effect on Estrogen receptor positive MCF-7 human breast cancer cell proliferation at 1x10E-6M (control = 62.3+/-8.8); format: functional; summary of the method: as §1
MCF7 [28] = assay: Effect on [3H]thymidine incorporation into estrogen receptor positive MCF-7 human breast cancer cells at 1x10E-6M (control = 7.7+/-0.8); format: functional; summary of the method: as §2
[29] = target: T1, Estrogen receptor (Mus musculus); assay: Anti-uterotrophic effect in hormone-dependent transplant MXT bearing mice as relative uterine weight in treated and control mice at 20 mg (control=100+/-30); format: functional
[30] = target: T1, Estrogen receptor (Mus musculus); assay: Uterotrophic effect in mice as relative uterine weight(mg) at 25 ug (control = 12.4+/-3.7); format: functional, tissue-based; summary of the method: as §3
Mus musculus [31] = organism: Mus musculus; assay: Relative tumor weight in treated compared to control mice bearing hormone-dependent transplanted MXT mammary tumors at 10 mg; format: functional, organism-based
MCF7 [32] = assay: Effect on Estrogen receptor positive MCF-7 human breast cancer cell proliferation at 1x10E-6M (control = 22.3+/-3.3); format: functional; summary of the method: as §1
Mus musculus [33] = organism: Mus musculus; assay: Anti-tumor activity in hormone-dependent transplant MXT mammary tumor bearing mice at 10 mg (control=534+/-652); format: functional, organism-based
[34] = target: T1, Estrogen receptor (Mus musculus); assay: Uterotrophic effect in mice as relative uterine weight(mg) at 250 ug (control = 12.4+/-3.7); format: functional, tissue-based; summary of the method: as §3
Mus musculus [35] = organism: Mus musculus; assay: Anti-tumor activity in hormone-dependent transplant MXT mammary tumor bearing mice at 20 mg (control=534+/-652); format: functional, organism-based
[36] = target: T1, Estrogen receptor (Mus musculus); assay: Anti-uterotrophic effect in hormone-dependent transplant MXT bearing mice as relative uterine weight in treated and control mice at 10 mg (control=100+/-30); format: functional
MCF7 [37] = assay: Effect on [3H]thymidine incorporation into estrogen receptor positive MCF-7 human breast cancer cells at 5x10E-6M (control = 7.7+/-0.8); format: functional; summary of the method: as §4
MCF7 [38] = assay: Effect on Estrogen receptor positive MCF-7 human breast cancer cell proliferation at 5x10E-6M (control = 22.3+/-3.3); format: functional; summary of the method: as §1
Mus musculus [39] = organism: Mus musculus; assay: Relative tumor weight in treated compared to control mice bearing hormone-dependent transplanted MXT mammary tumors at 8.8mg; format: functional
Mus musculus [40] = organism: Mus musculus; assay: Anti-tumor activity in hormone-dependent transplant MXT mammary tumor bearing mice at 8.8 mg (control=388+/-269); format: functional

Molecule: [5-hydroxy-2-(4-hydroxyphenyl)-1-[omega-[(2-pyridylmethyl)amino]hexyl]indole]dichloroplatinum (II) complex
T/C [1]: 103%
Cell no/dish (MCF7 [2]): 482000
Cell no/dish (MCF7 [3]): 345000
Activity (MCF7 [4]): 27500
Relative uterus weight [5]: 52.7 mg
T/C (MCF7 [6]): 77%
Relative uterus weight [7]: 16.3 mg
Cell no/dish (MCF7 [8]): 401000
T/C (MCF7 [9]): 57%
T/C (Mus musculus [10]): 40%
Tumor weight (Mus musculus [11]): 80 mg
Activity (MCF7 [12]): 16700
T/C (MCF7 [13]): 55%
T/C (MCF7 [14]): 64%
[3H] thymidine cpm/dish (MCF7 [15]): 33400
T/C (MCF7 [16]): 34%
Relative uterus weight [17]: 12.7 mg

Molecule: [5-hydroxy-3-methyl-2-(4-hydroxyphenyl)-1-[omega-[(2-pyridylmethyl)amino]hexyl]indole]dichloroplatinum (II) complex
Activity (MCF7 [28]): 1400
Relative uterus weight [5]: 56.3 mg
T/C [29]: 113%
Relative uterus weight [30]: 20.2 mg
T/C (Mus musculus [31]): 36%
Cell no/dish (MCF7 [32]): 116000
T/C (MCF7 [9]): 18%
Tumor weight (Mus musculus [33]): 195 mg
T/C (Mus musculus [10]): 22%
Relative uterus weight [34]: 22.5 mg
Tumor weight (Mus musculus [35]): 121 mg
T/C (MCF7 [13]): 56%
T/C [36]: 92%
Activity (MCF7 [37]): 900
T/C (MCF7 [14]): 52%
Cell no/dish (MCF7 [38]): 124000
T/C (MCF7 [16]): 12%

Molecule: CC/C(=C(\c1ccccc1)c1ccc(OCCN(C)C)cc1)c1ccccc1 [TAMOXIFEN]
T/C (Mus musculus [39]): 29%
Tumor weight (Mus musculus [40]): 114 mg

Further lines, with some results ahead:

T/C [19]: 76%
Molecule: CISPLATIN
Tumor weight (Mus musculus [18]): 64 mg
T/C (Mus musculus [20]): 12%

Relative uterus weight [5]: 51.8 mg
inhibition [23]: 5%
Relative uterus weight [24]: 21.5 mg
Relative uterus weight [26]: 14.8 mg
Molecule: [5-hydroxy-3-methyl-2-(4-hydroxyphenyl)-1-[omega-[(2-pyridylmethyl)amino]butyl]indole]dichloroplatinum (II) complex
Activity (MCF7 [21]): 38400
Cell no/dish (MCF7 [22]): 489000
T/C (MCF7 [9]): 88%
Activity (MCF7 [25]): 29500
T/C (MCF7 [13]): 79%
T/C (MCF7 [14]): 89%
Cell no/dish (MCF7 [27]): 554000
T/C (MCF7 [16]): 68%
